Experimental data taken from ChEMBL document CHEMBL5120856, “New salicylic acid derivatives, double inhibitors of glycolate oxidase and lactate dehydrogenase, as effective agents decreasing oxalate production” (Eur J Med Chem, 2022).
Calls of active or inactive are those of the source. The rule behind the calls is not given here.

Assays:
Hepatocyte [1] = test: Cytotoxicity against hyperoxaluric-primary hepatocyte isolated from Grhpr-knockdown PH2 C57BL/6 mouse assessed as cell death at 10 uM by MTS assay; type: toxicity, cell-based; settings: hepatocytes, Grhpr-knockdown PH2 (primary hyperoxaluria type 2)
Method in brief: (§1)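 Primary hepatocytes from Agxt1-/- (PH1, 5 mM glycolate), Grhpr-/- (PH2, 10 mM glycolate) or Hoga1-/- (PH3, 10 mM hydroxyproline) mice, incubated with inhibitor at 10 μM; viability followed through the oxalate assay by MTS tetrazolium method.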

Hepatocyte [2] = test: Inhibition of GO/LDHA in hyperoxaluric-primary hepatocyte isolated from Agxt1 knockdown PH1 C57BL/6 mouse assessed as relative oxalate output at 10 uM measured at 24 hrs in the presence of glycolate relative to control; type: cell-based
Method in brief: (§2)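 Agxt1-/- mouse primary hepatocytes cultured with 5 mM glycolate, inhibitor at 10 μM; extracellular oxalate measured by colorimetric kit 24 and 48 h after inhibitor addition; relative oxalate = oxalate with inhibitor over oxalate without inhibitor; negative values mean below detection limit; mean of three/four replicates ± SD.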

2-Hydroxyacid oxidase 1 [3] = molecular target: T1, 2-Hydroxyacid oxidase 1 (Homo sapiens, UniProt Q9UJM8); test: Inhibition of N-terminal His-tagged human recombinant glycolate oxidase expressed in Escherichia coli BL21 (DE3) cells using glycolate as substrate preincubated for 10 mins followed by substrate addition and measured after 10 mins by Amplex red and horseradish peroxidase based fluorescence assay
T1 sequence (Q9UJM8 whole entry): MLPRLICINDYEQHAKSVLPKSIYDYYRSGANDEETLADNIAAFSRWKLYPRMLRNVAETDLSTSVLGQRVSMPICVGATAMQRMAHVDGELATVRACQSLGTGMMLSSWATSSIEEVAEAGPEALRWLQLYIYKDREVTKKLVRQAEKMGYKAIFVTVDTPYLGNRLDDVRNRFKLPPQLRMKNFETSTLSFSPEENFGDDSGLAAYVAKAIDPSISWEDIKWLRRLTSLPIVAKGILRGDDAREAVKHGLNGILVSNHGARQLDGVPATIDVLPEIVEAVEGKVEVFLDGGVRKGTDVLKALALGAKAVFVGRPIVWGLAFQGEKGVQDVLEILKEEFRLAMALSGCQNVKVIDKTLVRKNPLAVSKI

HEK293 = test: Cytotoxicity against HEK293 cells assessed as reduction in cell viability upto 50 uM measured after 48 hrs by MTT assay; type: toxicity, cell-based; settings: human, hek293, 48 h
[4] = molecular target: T2, L-lactate dehydrogenase A chain (Homo sapiens, UniProt P00338); test: Inhibition of human recombinant LDHA using pyruvate as substrate preincubated for 10 mins followed by substrate addition and measured every 60 sec for 10 mins in the presence of NADH by fluorescence assay
Hepatocyte [5] = test: Cytotoxicity against hyperoxaluric-primary hepatocyte isolated from Agxt1-knockdown PH1 C57BL/6 mouse assessed as cell death at 10 uM by MTS assay; type: toxicity, cell-based; settings: hepatocytes, Agxt1-knockdown PH1, 10 µM; method in brief: as §1
Hepatocyte [6] = test: Cytotoxicity against hyperoxaluric-primary hepatocyte isolated from Hoga1-knockdown PH3 C57BL/6 mouse assessed as cell death at 10 uM by MTS assay; type: toxicity, cell-based; settings: hepatocytes, Hoga1-knockdown PH3, 10 µM; method in brief: as §1
Hepatocyte [7] = test: Inhibition of GO/LDHA in hyperoxaluric-primary hepatocyte isolated from Grhpr-knockdown PH2 C57BL/6 mouse assessed as relative oxalate output at 10 uM measured at 48 hrs in the presence of glycolate relative to control; type: cell-based
Method in brief: (§3)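 Grhpr-/- mouse primary hepatocytes cultured with 10 mM glycolate, inhibitor at 10 μM; extracellular oxalate determined colorimetrically at 24 and 48 h post-treatment, expressed relative to untreated medium (RO); negative RO means below detection limit; three/four replicates, mean ± SD.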

[8] = molecular target: T3, Prostaglandin G/H synthase 2 (Homo sapiens, UniProt P35354); test: Inhibition of human COX-2 using arachidonic acid as substrate measured every 60 sec for 10 mins by fluorescence based assay
T3 sequence (P35354 whole entry): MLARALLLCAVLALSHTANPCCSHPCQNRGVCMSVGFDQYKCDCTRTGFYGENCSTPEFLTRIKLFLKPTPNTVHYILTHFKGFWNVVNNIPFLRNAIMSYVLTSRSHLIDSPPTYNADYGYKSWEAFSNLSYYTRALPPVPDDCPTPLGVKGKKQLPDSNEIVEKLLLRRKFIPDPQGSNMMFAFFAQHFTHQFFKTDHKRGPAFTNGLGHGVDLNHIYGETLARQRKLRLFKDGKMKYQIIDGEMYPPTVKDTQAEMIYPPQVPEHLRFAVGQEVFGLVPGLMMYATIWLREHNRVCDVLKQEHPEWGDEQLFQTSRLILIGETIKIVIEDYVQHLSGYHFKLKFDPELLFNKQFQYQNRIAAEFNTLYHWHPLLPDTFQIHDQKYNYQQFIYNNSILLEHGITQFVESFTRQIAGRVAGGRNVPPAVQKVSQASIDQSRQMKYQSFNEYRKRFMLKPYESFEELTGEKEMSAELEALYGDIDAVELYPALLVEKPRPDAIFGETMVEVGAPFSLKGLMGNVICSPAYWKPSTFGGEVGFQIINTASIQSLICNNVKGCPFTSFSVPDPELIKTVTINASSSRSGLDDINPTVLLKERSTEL

2-Hydroxyacid oxidase 1 [9] = molecular target: T4, 2-Hydroxyacid oxidase 1 (Mus musculus, UniProt Q9WU19); test: Inhibition of N-terminal His-tagged mouse recombinant glycolate oxidase expressed in Escherichia coli BL21 (DE3) cells using glycolate as substrate preincubated for 10 mins followed by substrate addition and measured after 10 mins by Amplex red and horseradish peroxidase based fluorescence assay
T4 sequence (Q9WU19 whole entry): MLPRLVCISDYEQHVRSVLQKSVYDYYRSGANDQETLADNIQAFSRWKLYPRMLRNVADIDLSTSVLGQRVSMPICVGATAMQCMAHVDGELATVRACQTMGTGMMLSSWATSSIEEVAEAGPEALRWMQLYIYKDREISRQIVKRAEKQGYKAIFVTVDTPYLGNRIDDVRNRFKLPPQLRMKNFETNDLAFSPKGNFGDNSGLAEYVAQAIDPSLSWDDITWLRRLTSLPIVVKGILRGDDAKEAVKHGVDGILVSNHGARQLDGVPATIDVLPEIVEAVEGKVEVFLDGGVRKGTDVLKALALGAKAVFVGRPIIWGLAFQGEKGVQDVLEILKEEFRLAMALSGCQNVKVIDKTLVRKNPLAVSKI

Hepatocyte [10] = test: Inhibition of GO/LDHA in hyperoxaluric-primary hepatocyte isolated from Hoga1-knockdown PH3 C57BL/6 mouse assessed as relative oxalate output at 10 uM measured at 48 hrs in the presence of hydroxyproline relative to control; type: cell-based
Method in brief: (§4)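 Hoga1-/- mouse primary hepatocytes challenged with 10 mM hydroxyproline, inhibitor 10 μM; extracellular oxalate measured by colorimetric kit 24 and 48 h after dosing, given as ratio to oxalate without inhibitor; negative values are below detection limit; mean of three/four replicates ± SD.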

Hepatocyte [11] = test: Inhibition of GO/LDHA in hyperoxaluric-primary hepatocyte isolated from Grhpr-knockdown PH2 C57BL/6 mouse assessed as relative oxalate output at 10 uM measured at 24 hrs in the presence of glycolate relative to control; type: cell-based; method in brief: as §3
Hepatocyte [12] = test: Inhibition of GO/LDHA in hyperoxaluric-primary hepatocyte isolated from Agxt1 knockdown PH1 C57BL/6 mouse assessed as relative oxalate output at 10 uM measured at 48 hrs in the presence of glycolate relative to control; type: cell-based; method in brief: as §2
Hepatocyte [13] = test: Inhibition of GO/LDHA in hyperoxaluric-primary hepatocyte isolated from Hoga1-knockdown PH3 C57BL/6 mouse assessed as relative oxalate output at 10 uM measured at 24 hrs in the presence of hydroxyproline relative to control; type: cell-based; method in brief: as §4
[14] = molecular target: L-lactate dehydrogenase B chain (Homo sapiens, UniProt P07195); test: Inhibition of human recombinant LDHB using pyruvate as substrate preincubated for 10 mins followed by substrate addition and measured every 60 sec for 10 mins in the presence of NADH by fluorescence assay
2-Hydroxyacid oxidase 1 [15] = molecular target: T1, 2-Hydroxyacid oxidase 1; test: Non-competitive mixed inhibition of N-terminal His-tagged human recombinant glycolate oxidase expressed in Escherichia coli BL21 (DE3) cells assessed as inhibition constant using varying concentration of glycolate as substrate measured every 60 sec for 15 mins by Amplex red and horseradish peroxidase based fluorescence assay
[16] = molecular target: T5, 2-Hydroxyacid oxidase 1 (Homo sapiens) (UniProt Q9UJM8); test: Non-competitive mixed inhibition of N-terminal His-tagged human recombinant glycolate oxidase expressed in Escherichia coli BL21 (DE3) cells assessed as decrease in Vmax with increase in apparent Km using glycolate as substrate upto 60 microM
T5 sequence (whole entry): T1 sequence (Q9UJM8 whole entry)

[17] = molecular target: T2, L-lactate dehydrogenase A chain; test: Non-competitive inhibition of human recombinant LDHA assessed as inhibition constant using varying concentration of pyruvate as substrate preincubated for 10 mins followed by substrate addition and measured every 60 sec for 10 mins in the presence of NADH by fluorescence assay
[18] = molecular target: T2, L-lactate dehydrogenase A chain; test: Non-competitive inhibition of human recombinant LDHA assessed as decrease in Vmax with no effect on Km using pyruvate as substrate upto 20 uM

L-lactate dehydrogenase B chain, sequence (P07195 whole entry): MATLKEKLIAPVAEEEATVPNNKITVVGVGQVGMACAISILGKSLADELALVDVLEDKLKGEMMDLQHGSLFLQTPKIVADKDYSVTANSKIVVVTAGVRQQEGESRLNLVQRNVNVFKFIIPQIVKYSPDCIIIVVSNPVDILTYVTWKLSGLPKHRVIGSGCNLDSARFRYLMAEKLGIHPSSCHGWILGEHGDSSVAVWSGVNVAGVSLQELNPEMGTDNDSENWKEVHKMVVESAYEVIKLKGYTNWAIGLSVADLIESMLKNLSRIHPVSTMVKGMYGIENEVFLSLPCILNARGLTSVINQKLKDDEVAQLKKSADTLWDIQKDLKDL

Row | Structure (SMILES) | Activity (Hepatocyte [1]) | fold change (FC) (Hepatocyte [2]) | IC50 (2-Hydroxyacid oxidase 1 [3]) [µM] | Activity (HEK293) | IC50 [4] [nM] | Activity (Hepatocyte [5]) | Activity (Hepatocyte [6]) | fold change (FC) (Hepatocyte [7]) | IC50 [8] [µM] | IC50 (2-Hydroxyacid oxidase 1 [9]) [nM] | fold change (FC) (Hepatocyte [10]) | fold change (FC) (Hepatocyte [11]) | fold change (FC) (Hepatocyte [12]) | fold change (FC) (Hepatocyte [13]) | IC50 [14] [nM] | Ki (2-Hydroxyacid oxidase 1 [15]) [nM] | inhibition [16] | Ki [17] [nM] | inhibition [18]
1 | C#CCCCC(=O)Nc1ccc(C(=O)c2ccc(NCc3ccc(-c4ccc(O)c(C(=O)O)c4)o3)cc2)cc1.N | Non-Toxic | 0.5 | 2.4 | Non-Toxic | 500 | Non-Toxic | Non-Toxic | 0.52 | 36 | 1300 | 0.14 | 0.4 | 0.79 | 0.2 | 300 | – | – | – | –
2 | N.O=C(O)c1cc(-c2ccc(CNc3ccc(Br)cc3)o2)ccc1O | Non-Toxic | 0.19 | 4.2 | Non-Toxic | 600 | Non-Toxic | Non-Toxic | 0.56 | 35 | 3100 | 0.18 | 0.41 | 0.57 | 0.26 | 1100 | 1100 | Active | 900 | Active
